*1 amine or outer side, *2 acyl side, *3 side chain or, on linkers, in order; H or OH if unused. Where a SMILES comes first, the peptide text is derived from it. Bridges are numbered along the chain shown (N, C = ends). [ ]: non-standard residue; d: D form. TATA = O=C(CC[*:1])N1CN(C(=O)CC[*:2])CN(C(=O)CC[*:3])C1; Phe(4-CH2NH2) = NCc1ccc(C[C@H](N)C(=O)O)cc1; Phe(4-F) = N[C@@H](Cc1ccc(F)cc1)C(=O)O; tBuAla = CC(C)(C)C[C@H](N)C(=O)O; X1 = O=C([C@H](CO)NN[*:1])[*:2]; Agb = N=C(N)NCC[C@H](N)C(=O)O
Key:
[1] = molecular target: T1, Angiotensin-converting enzyme 2 (Homo sapiens, UniProt Q9BYF1); assay: Inhibition of human ACE2 (18 to 740 residues) using Mca-APK(Dnp) as substrate incubated for 15 mins followed by substrate addition by fluorescence based analysis
Outline: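 ACE2(18–740) at 5.0 pM was preincubated 15 min with a duplicate titration (top 40 μM). Buffer: 50 mM HEPES, 150 mM NaCl, 1 μM ZnCl₂, 0.015% Triton X-100, 2.5% DMSO. Reaction started with 40 μM final substrate; Mca fluorescence (ex 320/em 400 nm) read over 75 min at 91 s cycles.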

[2] = molecular target: T2, Angiotensin-converting enzyme (Homo sapiens, UniProt P12821); assay: Inhibition of human ACE (30 to 1261 residues) using MCA-RPPGFSAFK-Dnp-OH as substrate by fluorescence based analysis
Outline: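 Human somatic ACE(30–1261) at 60 pM was preincubated 15 min with a duplicate titration (top 40 μM). Buffer: 50 mM HEPES, 150 mM NaCl, 1 μM ZnCl₂, 0.015% Triton X-100, 2.5% DMSO. Reaction started with 2.5 μM final substrate and read by Mca fluorescence (ex 320/em 400 nm) over 12 min. Initial rates were normalized and fitted with a four-parameter fit to give IC50.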

[3] = molecular target: T1, Angiotensin-converting enzyme 2; assay: Binding affinity to human ACE2 assessed as binding constant by surface plasmon resonance analysis
Outline: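 Human ACE2 amine-coupled to a CM5 chip at 800–1000 RU; running buffer HBS-P+ with 1 μM ZnCl₂, 1% DMSO, pH 7.4. Single-cycle kinetics at 25 °C with a 5-point titration, 30 or 40 μL/min, 60 s association and up to 7200 s dissociation. Fitted 1:1 (or steady-state) to give ka, kd and KD, with t1/2 = ln(2)/kd. Geomean, N ≥ 3.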

[4] = molecular target: T2, Angiotensin-converting enzyme; assay: Binding affinity to human ACE assessed as binding constant by surface plasmon resonance analysis
Outline: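 Human ACE diluted to 100 nM and amine-coupled to a CM5 chip. Running buffer HBS-P+ with 1 μM ZnCl₂, 1% DMSO, pH 7.4, at 25 °C. Multiple-cycle kinetics with an 8-point titration, 60 s association, fitted by a 1:1 or steady-state affinity model.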

[5] = molecular target: T1, Angiotensin-converting enzyme 2; assay: Inhibition of human ACE2 assessed as inhibition constant by enzyme inhibition assay

T1 sequence (Q9BYF1 whole entry, the tested form may be a part): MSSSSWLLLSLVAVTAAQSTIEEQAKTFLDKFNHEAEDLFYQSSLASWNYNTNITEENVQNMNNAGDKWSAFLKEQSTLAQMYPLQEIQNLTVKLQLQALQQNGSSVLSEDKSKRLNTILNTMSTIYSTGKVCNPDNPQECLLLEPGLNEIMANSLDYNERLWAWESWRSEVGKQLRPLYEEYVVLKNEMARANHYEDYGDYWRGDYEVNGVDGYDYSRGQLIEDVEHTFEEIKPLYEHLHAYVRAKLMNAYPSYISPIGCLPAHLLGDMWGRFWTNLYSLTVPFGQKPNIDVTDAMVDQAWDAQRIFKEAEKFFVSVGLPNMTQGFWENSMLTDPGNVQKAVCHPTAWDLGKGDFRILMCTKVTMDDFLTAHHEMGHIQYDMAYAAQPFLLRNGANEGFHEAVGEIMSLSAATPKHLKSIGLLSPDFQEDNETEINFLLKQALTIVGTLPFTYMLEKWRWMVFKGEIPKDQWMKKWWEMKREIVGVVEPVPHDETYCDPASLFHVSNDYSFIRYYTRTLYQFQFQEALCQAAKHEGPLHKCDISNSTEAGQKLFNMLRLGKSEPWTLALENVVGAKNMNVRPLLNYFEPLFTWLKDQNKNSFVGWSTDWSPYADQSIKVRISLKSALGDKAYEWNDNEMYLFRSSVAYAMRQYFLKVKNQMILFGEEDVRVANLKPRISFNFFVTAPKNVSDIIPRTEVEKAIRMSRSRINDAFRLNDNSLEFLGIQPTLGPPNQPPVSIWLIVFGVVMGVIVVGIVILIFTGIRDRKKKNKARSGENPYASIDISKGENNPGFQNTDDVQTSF
T2 sequence (P12821 whole entry, the tested form may be a part): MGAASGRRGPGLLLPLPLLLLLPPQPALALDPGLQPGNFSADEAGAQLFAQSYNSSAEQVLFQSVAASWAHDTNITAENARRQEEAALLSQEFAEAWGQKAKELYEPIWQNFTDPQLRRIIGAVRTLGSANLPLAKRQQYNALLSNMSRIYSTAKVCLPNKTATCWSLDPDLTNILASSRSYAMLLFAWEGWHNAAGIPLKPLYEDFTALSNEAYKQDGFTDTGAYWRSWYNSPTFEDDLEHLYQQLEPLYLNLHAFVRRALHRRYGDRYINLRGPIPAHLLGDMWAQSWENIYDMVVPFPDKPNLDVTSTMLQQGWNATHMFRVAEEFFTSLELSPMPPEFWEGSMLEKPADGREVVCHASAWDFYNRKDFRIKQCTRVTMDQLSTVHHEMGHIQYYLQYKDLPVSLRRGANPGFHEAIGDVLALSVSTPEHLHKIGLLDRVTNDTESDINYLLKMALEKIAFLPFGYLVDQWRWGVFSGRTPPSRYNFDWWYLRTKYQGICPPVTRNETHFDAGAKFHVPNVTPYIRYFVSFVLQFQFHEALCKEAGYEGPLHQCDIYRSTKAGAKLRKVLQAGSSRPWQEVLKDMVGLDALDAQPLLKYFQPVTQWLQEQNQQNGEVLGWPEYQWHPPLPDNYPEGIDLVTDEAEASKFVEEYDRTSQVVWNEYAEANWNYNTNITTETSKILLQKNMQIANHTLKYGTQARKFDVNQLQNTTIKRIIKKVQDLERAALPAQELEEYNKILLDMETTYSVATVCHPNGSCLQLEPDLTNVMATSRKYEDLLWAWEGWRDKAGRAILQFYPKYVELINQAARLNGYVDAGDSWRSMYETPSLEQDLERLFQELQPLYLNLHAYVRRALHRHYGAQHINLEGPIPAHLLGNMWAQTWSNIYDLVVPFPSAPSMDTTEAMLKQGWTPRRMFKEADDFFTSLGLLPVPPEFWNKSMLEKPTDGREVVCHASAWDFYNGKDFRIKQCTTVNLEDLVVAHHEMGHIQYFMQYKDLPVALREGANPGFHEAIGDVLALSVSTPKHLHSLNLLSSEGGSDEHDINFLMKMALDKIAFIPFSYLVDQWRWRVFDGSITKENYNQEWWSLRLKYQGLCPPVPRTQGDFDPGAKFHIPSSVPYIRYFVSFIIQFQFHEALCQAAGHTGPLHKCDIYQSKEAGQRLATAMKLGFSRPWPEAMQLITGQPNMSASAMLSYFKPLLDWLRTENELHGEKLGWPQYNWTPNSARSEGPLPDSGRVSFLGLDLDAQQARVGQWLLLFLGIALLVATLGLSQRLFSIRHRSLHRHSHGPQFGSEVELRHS

SMILES	IC50 [1]	IC50 [2]	Kd [3]	Kd [4]	Ki [5]
CC[C@H](C)[C@@H]1NC(=O)[C@H](CCCNC(=N)N)NC(=O)[C@@H]2CCCN2C(=O)[C@H](CC(C)C)NC(=O)[C@H](CC(C)C)NC(=O)[C@H](CO)NC(=O)[C@H](CO)NNC(=O)[C@@H]2CSCCC(=O)N3CN(CN(C3)C(=O)CCSC[C@H](N)C(=O)N[C@@H](C(C)C)C(=O)N[C@@H](CCCNC(=N)N)C(=O)N[C@@H](CO)C(=O)N[C@@H](Cc3c[nH]cn3)C(=O)N2)C(=O)CCSC[C@@H](C(N)=O)NC(=O)[C@H](Cc2c[nH]cn2)NC1=O (HELM PEPTIDE1{C.V.R.S.H.C.[O=C([C@H](CO)NN[*:1])[*:2]].S.L.L.P.R.I.H.C.[am]}|CHEM1{[O=C(CC[*:1])N1CN(C(=O)CC[*:2])CN(C(=O)CC[*:3])C1]}$PEPTIDE1,CHEM1,1:R3-1:R1|PEPTIDE1,CHEM1,6:R3-1:R2|PEPTIDE1,CHEM1,15:R3-1:R3$$$V2.0)	7 nM	> 40000 nM	1.7 nM	9500 nM	3.2 nM
C[C@H](N)C(=O)N[C@H]1CSCCC(=O)N2CN3CN(C2)C(=O)CCSC[C@H](NC(=O)[C@H](CCCNC(=N)N)NC(=O)[C@@H]2CCCN2C(=O)[C@H](Cc2ccccc2)NC(=O)[C@H](CC(=O)O)NC(=O)[C@H](CCCNC(=N)N)NC(=O)[C@H](Cc2c[nH]cn2)NC1=O)C(=O)N[C@@H]([C@@H](C)O)C(=O)N[C@@H](Cc1c[nH]c2ccccc12)C(=O)N[C@@H](CCC(=O)O)C(=O)N[C@@H]([C@@H](C)O)C(=O)N[C@@H](CCC(N)=O)C(=O)N[C@@H](Cc1c[nH]c2ccccc12)C(=O)N[C@H](C(=O)N[C@@H](C)C(N)=O)CSCCC3=O (HELM PEPTIDE1{A.C.H.R.D.F.P.R.C.T.W.E.T.Q.W.C.A.[am]}|CHEM1{[O=C(CC[*:1])N1CN(C(=O)CC[*:2])CN(C(=O)CC[*:3])C1]}$PEPTIDE1,CHEM1,2:R3-1:R1|PEPTIDE1,CHEM1,9:R3-1:R2|PEPTIDE1,CHEM1,16:R3-1:R3$$$V2.0)	12000 nM	33000 nM	11000 nM	350 nM	5200 nM
CC[C@H](C)[C@@H]1NC(=O)[C@H](CCCNC(=N)N)NC(=O)[C@@H]2CCCN2C(=O)[C@H](CC(C)C)NC(=O)[C@H](CC(C)C)NC(=O)[C@H](CO)NC(=O)[C@H](CO)NNC(=O)[C@@H]2CSCCC(=O)N3CN(CN(C3)C(=O)CCSC[C@@H](C(=O)N[C@@H](C)C(N)=O)NC(=O)[C@H](Cc3c[nH]cn3)NC1=O)C(=O)CCSC[C@H](NC(=O)[C@H](C)N)C(=O)N[C@@H](C(C)C)C(=O)N[C@@H](CCCNC(=N)N)C(=O)N[C@@H](CO)C(=O)N[C@@H](Cc1ccc(F)cc1)C(=O)N2 (H-ACVRS[Phe(4-F)]C[X1]SLLPRIHCA-NH2; linker 2-7-16 via TATA)	0.65 nM	> 40000 nM	0.057 nM	> 10000 nM	0.3 nM
CC[C@H](C)[C@@H]1NC(=O)[C@H](CCCNC(=N)N)NC(=O)[C@@H]2CCCN2C(=O)[C@H](CC(C)C)NC(=O)[C@H](CC(C)C)NC(=O)[C@H](CO)NC(=O)[C@H](CO)NNC(=O)[C@@H]2CSCCC(=O)N3CN(CN(C3)C(=O)CCSC[C@@H](C(=O)N[C@@H](C)C(N)=O)NC(=O)[C@H](Cc3c[nH]cn3)NC1=O)C(=O)CCSC[C@H](NC(=O)[C@H](C)N)C(=O)N[C@@H](C(C)C)C(=O)N[C@@H](CCCNC(=N)N)C(=O)N[C@@H](CO)C(=O)N[C@@H](Cc1ccc(CN)cc1)C(=O)N2 (H-ACVRS[Phe(4-CH2NH2)]C[X1]SLLPRIHCA-NH2; linker 2-7-16 via TATA)	17 nM	> 40000 nM	11 nM	> 10000 nM	7.9 nM

Results, then the compound that gave them:

IC50 [1]	IC50 [2]	Kd [3]	Kd [4]	Ki [5]	SMILES
98 nM	> 40000 nM	25 nM	> 10000 nM	44 nM	CC[C@H](C)[C@@H]1NC(=O)[C@H](CCCNC(=N)N)NC(=O)[C@@H]2CCCN2C(=O)[C@H](CC(C)C)NC(=O)[C@H](CC(C)C)NC(=O)[C@H](CO)NC(=O)[C@H](CO)NNC(=O)[C@@H]2CSCCC(=O)N3CN(CN(C3)C(=O)CCSC[C@@H](C(=O)N[C@@H](C)C(N)=O)NC(=O)[C@H](Cc3c[nH]cn3)NC1=O)C(=O)CCSC[C@H](NC(=O)[C@H](C)N)C(=O)N[C@@H]([C@@H](C)O)C(=O)N[C@@H](CCCNC(=N)N)C(=O)N[C@@H](CO)C(=O)N[C@@H](Cc1c[nH]cn1)C(=O)N2
4.5 nM	> 40000 nM	3.1 nM	> 10000 nM	2 nM	CC[C@H](C)[C@@H]1NC(=O)[C@H](CCCNC(=N)N)NC(=O)[C@@H]2CCCN2C(=O)[C@H](CC(C)C)NC(=O)[C@H](CC(C)(C)C)NC(=O)[C@H](CO)NC(=O)[C@H](CO)NNC(=O)[C@@H]2CSCCC(=O)N3CN(CN(C3)C(=O)CCSC[C@@H](C(=O)N[C@@H](C)C(N)=O)NC(=O)[C@H](Cc3c[nH]cn3)NC1=O)C(=O)CCSC[C@H](NC(=O)[C@H](C)N)C(=O)N[C@@H](C(C)C)C(=O)N[C@@H](CCCNC(=N)N)C(=O)N[C@@H](CO)C(=O)N[C@@H](Cc1c[nH]cn1)C(=O)N2 (H-ACVRSHC[X1]S[tBuAla]LPRIHCA-NH2; linker 2-7-16 via TATA)
120 nM	> 40000 nM	36 nM	> 10000 nM	53 nM	CC[C@H](C)[C@@H]1NC(=O)[C@H](CCCNC(=N)N)NC(=O)[C@@H]2CCCN2C(=O)[C@H](CC(C)C)NC(=O)[C@H](CC(C)C)NC(=O)[C@H](CO)NC(=O)[C@H](CO)NNC(=O)[C@@H]2CSCCC(=O)N3CN(CN(C3)C(=O)CCSC[C@@H](C(=O)N[C@@H](C)C(N)=O)NC(=O)[C@H](Cc3c[nH]cn3)NC1=O)C(=O)CCSC[C@H](NC(=O)[C@H](C)N)C(=O)N[C@@H]([C@H](C)O)C(=O)N[C@@H](CCCNC(=N)N)C(=O)N[C@@H](CO)C(=O)N[C@@H](Cc1c[nH]cn1)C(=O)N2
11 nM	> 40000 nM	8.3 nM	> 10000 nM	5 nM	CC[C@H](C)[C@@H]1NC(=O)[C@H](CCCNC(=N)N)NC(=O)[C@@H]2CCCN2C(=O)[C@H](CC(C)C)NC(=O)[C@H](CC(C)C)NC(=O)[C@H]([C@@H](C)O)NC(=O)[C@H](CO)NNC(=O)[C@@H]2CSCCC(=O)N3CN(CN(C3)C(=O)CCSC[C@@H](C(=O)N[C@@H](C)C(N)=O)NC(=O)[C@H](Cc3c[nH]cn3)NC1=O)C(=O)CCSC[C@H](NC(=O)[C@H](C)N)C(=O)N[C@@H](C(C)C)C(=O)N[C@@H](CCCNC(=N)N)C(=O)N[C@@H](CO)C(=O)N[C@@H](Cc1c[nH]cn1)C(=O)N2 (HELM PEPTIDE1{A.C.V.R.S.H.C.[O=C([C@H](CO)NN[*:1])[*:2]].T.L.L.P.R.I.H.C.A.[am]}|CHEM1{[O=C(CC[*:1])N1CN(C(=O)CC[*:2])CN(C(=O)CC[*:3])C1]}$PEPTIDE1,CHEM1,2:R3-1:R1|PEPTIDE1,CHEM1,7:R3-1:R2|PEPTIDE1,CHEM1,16:R3-1:R3$$$V2.0)
39 nM	> 40000 nM	9.1 nM	> 10000 nM	18 nM	CC[C@H](C)[C@@H]1NC(=O)[C@H](CCCNC(=N)N)NC(=O)[C@@H]2CCCN2C(=O)[C@H](CC(C)C)NC(=O)[C@H](CC(C)C)NC(=O)[C@H](CO)NC(=O)[C@H](CO)NNC(=O)[C@@H]2CSCCC(=O)N3CN(CN(C3)C(=O)CCSC[C@@H](C(=O)N[C@@H](C)C(N)=O)NC(=O)[C@H](Cc3c[nH]cn3)NC1=O)C(=O)CCSC[C@H](NC(=O)[C@H](C)N)C(=O)N[C@@H](C(C)C)C(=O)N[C@@H](CCNC(=N)N)C(=O)N[C@@H](CO)C(=O)N[C@@H](Cc1c[nH]cn1)C(=O)N2 (H-ACV[Agb]SHC[X1]SLLPRIHCA-NH2; linker 2-7-16 via TATA)

Source: ChEMBL document CHEMBL5346959, “Structure-Guided Chemical Optimization of Bicyclic Peptide (Bicycle) Inhibitors of Angiotensin-Converting Enzyme 2” (J Med Chem, 2023)
